Calls of active or inactive are those of the source. The calls are words filed in the database; no cut-off is given here.
Tests used:
[1] = target: Toll-like receptor 2 (Homo sapiens) (UniProt O60603); assay: Antagonist activity at human TLR2 expressed in HEK-blue cells assessed as inhibition of Pam3CSK4-induced NF-kappaB activation-mediated SEAP production at 50 uM after 24 hrs by Quanti-blue-based assay; type: cell-based
Summary of the method: (§1)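 HEK-Blue hTLR2 cells in DMEM with 10% serum and antibiotics, plated at 4 × 10⁴ cells per well for 24 h. Medium then replaced with compound plus agonist for 24 h at 37 °C. Agonists (final): Pam₃CSK₄ 10 ng/ml (TLR1/2), Pam₂CSK₄ 10 ng/ml (TLR2/6), Poly I:C 10 µg/ml (TLR3). Supernatant mixed 1:1 with Quanti-Blue; SEAP read at OD 620 nm after 15–30 min.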

[2] = target: Toll-like receptor 2 (Homo sapiens) (UniProt O60603); assay: Antagonist activity at human TLR2 expressed in HEK-blue cells assessed as inhibition of Pam3CSK4-induced NF-kappaB activation-mediated SEAP production at 25 uM after 24 hrs by Quanti-blue-based assay; type: cell-based; summary of the method: as §1
TLR2/TLR6 (Homo sapiens) [3] = target: T1, TLR2/TLR6 (Homo sapiens) (UniProt O60603+Q9Y2C9); assay: Antagonist activity at human TLR2/6 expressed in HEK-blue cells assessed as inhibition of Pam2CSK4-induced IL-8 mRNA expression at 100 uM preincubated for 1 hr followed by Pam2CSK4 induction measured after 1 hr by qRT-PCR method relative to control; type: cell-based
[4] = target: T2, Toll-like receptor 1/2 (Homo sapiens) (UniProt O60603+Q15399); assay: Antagonist activity at human TLR1/2 expressed in HEK-blue cells assessed as inhibition of Pam3CSK4-induced IL-8 mRNA expression at 100 uM preincubated for 1 hr followed by Pam3CSK4 induction measured after 1 hr by qRT-PCR method relative to control; type: cell-based
[5] = target: Toll-like receptor 2 (Homo sapiens) (UniProt O60603); assay: Antagonist activity at TLR2 in human PBMC assessed as inhibition of Pam3CSK4-induced TNFalpha signalling after 24 hrs by ELISA; type: cell-based
Summary of the method: (§2)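 Human PBMC seeded at 2.5 × 10⁵ cells per well in RPMI 1640 with 10% FBS and 1% penicillin/streptomycin. Cells treated with compound plus Pam₃CSK₄ 10 ng/ml for 24 h at 37 °C, 5% CO₂. Supernatants stored frozen at −80 °C. TNF-α measured by sandwich ELISA against recombinant human standards, each sample in triplicate.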

[6] = target: Toll-like receptor 3 (Homo sapiens) (UniProt O15455); assay: Antagonist activity at human TLR3 expressed in HEK-Blue assessed as inhibition of poly 1:C-induced NF-kappaB activation-mediated SEAP production at 25 uM after 24 hrs by Quanti-blue-based assay; summary of the method: as §1
[7] = target: Toll-like receptor 2 (Homo sapiens) (UniProt O60603); assay: Antagonist activity at TLR2 in human PBMC assessed as inhibition of Pam3CSK4-induced TNFalpha signalling at 10 uM after 24 hrs by ELISA relative to control; type: cell-based; summary of the method: as §2
[8] = Cytotoxicity against HEK-Blue cells up to 100 uM after 24 hrs by MTT assay; type: cell-based; settings: human
Summary of the method: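 HEK-TLR2 cells in DMEM with 10% FBS, plated at 4 × 10⁴ cells per well for 24 h. Compound plus Pam₃CSK₄ (final 10 ng/ml) added, then incubated 24 h. MTT (5 mg/ml in PBS) added for 3 h at 37 °C. Formazan dissolved in DMSO; absorbance read at 490 nm.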

TLR2/TLR6 (Mus musculus) = TLR2/TLR6 (Mus musculus) (UniProt Q9QUN7+Q9EPW9); assay: Antagonist activity at TLR2/TLR6 in mouse Raw 264.7 cells assessed as decrease in Pam2CSK4-induced iNOS levels at 40 uM after 24 hrs relative to positive control; type: cell-based
Summary of the method: (§3)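 Raw 264.7 cells in RPMI 1640 with 10% serum and antibiotics, plated at 8 × 10⁴ cells per well for 24 h. Compound and TLR agonist (Pam₃CSK₄ for TLR1/2, Pam₂CSK₄ for TLR2/6) added, then incubated 24 h. Nitric oxide in supernatant detected with DAN (0.05 mg/ml in 0.62 M HCl), 15 min in the dark.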

[9] = target: Toll-like receptor 2 (Homo sapiens) (UniProt O60603); assay: Antagonist activity at human TLR2 expressed in HEK-Blue cells assessed as inhibition of Pam3CSK4-induced TLR2 upregulation at 10 uM by Western blot analysis; type: cell-based
Summary of the method: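 HEK-Blue hTLR2 cells treated with compound and Pam₃CSK₄ at 400 ng/ml. Lysed in RIPA buffer with 1% PMSF; proteins run on SDS-PAGE and transferred to PVDF. Membranes blocked with 5% milk in TBST. Probed overnight at 4 °C with anti-TLR2 (1:250) and anti-GAPDH (1:2000), then HRP secondary (1:2500) 1 h at RT. Detected by ECL.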

TLR2/TLR6 (Homo sapiens) [10] = target: T1, TLR2/TLR6 (Homo sapiens); assay: Antagonist activity at human TLR2/6 expressed in HEK-blue cells assessed as inhibition of Pam2CSK4-induced NF-kappaB activation-mediated SEAP production at 25 uM after 24 hrs by Quanti-blue-based assay; type: cell-based; summary of the method: as §1
[11] = target: Toll-like receptor 2 (Mus musculus) (UniProt Q9QUN7); assay: Antagonist activity at TLR2 in mouse Raw 264.7 cells assessed as decrease in Pam3CSK4-induced iNOS levels at 40 uM after 24 hrs relative to positive control; type: cell-based; summary of the method: as §3
[12] = target: T2, Toll-like receptor 1/2 (Homo sapiens); assay: Antagonist activity at human TLR1/2 expressed in HEK-blue cells assessed as inhibition of Pam3CSK4-induced NF-kappaB activation-mediated SEAP production at 25 uM after 24 hrs by Quanti-blue-based assay; type: cell-based; summary of the method: as §1

Chain of Toll-like receptor 2 (Homo sapiens) (O60603 whole entry): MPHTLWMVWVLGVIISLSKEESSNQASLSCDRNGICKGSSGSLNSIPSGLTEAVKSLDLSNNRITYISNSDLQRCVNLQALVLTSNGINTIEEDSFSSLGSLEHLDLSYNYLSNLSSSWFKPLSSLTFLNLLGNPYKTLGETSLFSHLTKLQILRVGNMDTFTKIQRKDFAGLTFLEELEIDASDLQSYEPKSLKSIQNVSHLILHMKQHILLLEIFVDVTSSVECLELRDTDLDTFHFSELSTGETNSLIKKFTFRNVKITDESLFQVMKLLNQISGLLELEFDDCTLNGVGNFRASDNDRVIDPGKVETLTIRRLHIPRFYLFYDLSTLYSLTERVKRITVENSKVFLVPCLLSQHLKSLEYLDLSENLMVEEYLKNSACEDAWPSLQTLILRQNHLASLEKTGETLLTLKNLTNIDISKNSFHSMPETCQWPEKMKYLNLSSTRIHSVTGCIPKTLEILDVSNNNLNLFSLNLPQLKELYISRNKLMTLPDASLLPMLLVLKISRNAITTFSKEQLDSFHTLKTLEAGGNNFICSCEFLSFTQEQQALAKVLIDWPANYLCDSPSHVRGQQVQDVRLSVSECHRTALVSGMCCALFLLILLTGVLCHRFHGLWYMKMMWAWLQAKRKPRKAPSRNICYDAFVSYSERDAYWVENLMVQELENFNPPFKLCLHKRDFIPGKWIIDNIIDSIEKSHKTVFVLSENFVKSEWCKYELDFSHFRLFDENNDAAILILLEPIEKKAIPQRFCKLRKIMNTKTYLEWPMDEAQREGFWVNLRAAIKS
Chain of Toll-like receptor 2 (Mus musculus) (Q9QUN7 whole entry): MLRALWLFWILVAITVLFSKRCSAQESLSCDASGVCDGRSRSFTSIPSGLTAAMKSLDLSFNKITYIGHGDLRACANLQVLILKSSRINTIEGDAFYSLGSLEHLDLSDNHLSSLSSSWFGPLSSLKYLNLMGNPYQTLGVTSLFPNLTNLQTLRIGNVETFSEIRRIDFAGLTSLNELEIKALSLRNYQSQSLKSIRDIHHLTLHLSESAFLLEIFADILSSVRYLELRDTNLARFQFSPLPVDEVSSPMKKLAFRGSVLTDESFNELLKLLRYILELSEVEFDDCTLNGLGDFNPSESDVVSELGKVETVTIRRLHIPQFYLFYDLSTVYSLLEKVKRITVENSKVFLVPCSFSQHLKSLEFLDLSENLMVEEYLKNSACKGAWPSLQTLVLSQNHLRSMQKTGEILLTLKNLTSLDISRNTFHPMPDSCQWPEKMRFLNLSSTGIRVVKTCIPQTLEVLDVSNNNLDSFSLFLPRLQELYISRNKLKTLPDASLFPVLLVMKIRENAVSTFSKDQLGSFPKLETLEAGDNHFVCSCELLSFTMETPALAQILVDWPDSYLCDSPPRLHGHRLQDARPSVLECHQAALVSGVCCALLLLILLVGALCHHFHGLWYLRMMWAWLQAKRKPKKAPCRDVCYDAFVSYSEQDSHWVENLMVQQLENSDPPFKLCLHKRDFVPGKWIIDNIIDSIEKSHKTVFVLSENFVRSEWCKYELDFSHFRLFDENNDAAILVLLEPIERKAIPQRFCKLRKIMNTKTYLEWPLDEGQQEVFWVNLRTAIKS
Chain of Toll-like receptor 3 (Homo sapiens) (O15455 whole entry): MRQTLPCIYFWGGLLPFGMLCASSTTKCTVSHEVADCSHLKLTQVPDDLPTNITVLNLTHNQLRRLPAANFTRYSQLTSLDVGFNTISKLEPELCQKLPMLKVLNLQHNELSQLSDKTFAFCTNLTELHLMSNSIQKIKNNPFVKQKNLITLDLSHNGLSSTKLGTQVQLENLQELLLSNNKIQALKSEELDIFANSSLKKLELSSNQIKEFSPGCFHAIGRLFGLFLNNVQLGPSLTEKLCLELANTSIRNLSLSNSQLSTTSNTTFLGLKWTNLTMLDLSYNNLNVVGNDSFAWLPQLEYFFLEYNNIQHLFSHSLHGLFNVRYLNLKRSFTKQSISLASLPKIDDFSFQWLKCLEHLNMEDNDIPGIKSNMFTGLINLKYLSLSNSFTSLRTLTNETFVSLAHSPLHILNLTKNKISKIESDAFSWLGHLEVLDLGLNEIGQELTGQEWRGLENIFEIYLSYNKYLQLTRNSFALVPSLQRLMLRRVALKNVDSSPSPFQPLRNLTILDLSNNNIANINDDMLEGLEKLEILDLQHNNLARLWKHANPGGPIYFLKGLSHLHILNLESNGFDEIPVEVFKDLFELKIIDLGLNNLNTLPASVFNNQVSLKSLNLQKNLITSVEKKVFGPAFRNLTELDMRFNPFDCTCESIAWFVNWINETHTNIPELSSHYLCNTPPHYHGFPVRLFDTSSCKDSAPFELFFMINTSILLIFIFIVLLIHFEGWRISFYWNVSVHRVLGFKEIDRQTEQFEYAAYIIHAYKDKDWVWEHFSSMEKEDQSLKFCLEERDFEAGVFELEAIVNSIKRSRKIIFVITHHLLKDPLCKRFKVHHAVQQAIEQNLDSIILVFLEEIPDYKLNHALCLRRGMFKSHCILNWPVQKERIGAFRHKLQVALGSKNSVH

Compound	inhibition [1] [%]	inhibition [2] [%]	also measured
C(=N\c1ccc(-c2ccccc2)cc1)/c1cccc2ccccc12	0	0	
COc1cccc(CNc2ccccc2C(=O)c2ccc(Cl)cc2)c1O	19.2	0	
Oc1ccc(/N=C/C=C/c2ccccc2)cc1	95.8	27.5	
O=C(c1ccccc1)c1ccccc1/N=C/c1c(O)ccc2ccccc12	0	2.72	
COc1cccc(/C=N/c2cccc(C(=O)O)c2C)c1	1.61	0.99	
COc1cccc(/C=N/c2ccc(-c3ccccc3)cc2)c1	0	0	
O=C(O)c1ccc(C(F)(F)F)cc1/N=C\c1c[nH]c2ccccc12	5.77	0.33	
COc1ccc(/N=C/c2cccc3ccccc23)cc1	1.97	5.21	
CCOc1cccc(/C=N/c2ccc(OC)cc2)c1O	35.2	8.33	
Cc1c(/N=C/c2c(O)ccc3ccccc23)cccc1C(=O)O	0	0	
C(=C\c1ccccc1)/C=N/c1ccc(-c2ccccc2)cc1	3.1	5.63	
Oc1ccc2ccccc2c1/C=N/c1ccc(-c2ccccc2)cc1	1.41	5.35	
COc1cc(/C=N/c2cc(N)cc(C(=O)O)c2)ccc1O	0	0	
COc1cccc(/C=N/c2cccc(C(=O)O)c2)c1O	23.7	0	
CCOc1cccc(/C=N/c2ccc(O)cc2)c1O	75.7	5.77	
COc1cccc(/N=C/c2ccc(C(F)(F)F)cc2)c1	0.28	7.27	
Cc1cccc(/N=C/c2c(O)ccc3ccccc23)c1C(=O)O	0	0	
COc1ccc(/N=C/c2cccc(O)c2O)cc1	44.9	17	
O=C(O)c1cccc(/N=C/c2c(O)ccc3ccccc23)c1	0	0	
CCOc1cccc(/C=N/c2cccc(C(=O)O)c2C)c1O	38	5.43	
Cc1c(/N=C/C=C/c2ccccc2)cccc1C(=O)O	14.4	1.74	
COc1cccc(/C=N/c2cccc(C(=O)O)c2C)c1O	51.8	14.9	inhibition (TLR2/TLR6 (Homo sapiens) [3]): > 50%; inhibition [4]: > 50%
COc1cc(/C=N/c2ccc(O)cc2)ccc1O	62.7	7.51	
COc1cccc(/C=N/c2ccc(O)cc2)c1	56.4	0.74	
Cc1c(/N=C/c2ccc(C(F)(F)F)cc2)cccc1C(=O)O	0	0	

Compound	inhibition [1] [%]	inhibition [2] [%]	also measured
COc1cccc(/C=N/c2ccccc2C(=O)c2ccccc2)c1O	30	1.86	
COc1ccc(/N=C\c2c[nH]c3ccccc23)cc1	0	2.11	
COc1cccc(/C=N/c2ccc(O)cc2)c1O	91.1	14.9	
COc1cccc(/C=N/c2ccccc2C(=O)c2ccc(Cl)cc2)c1O	95.1	66.8	inhibition [5]: Dose-dependent effect; inhibition [6]: inactive; inhibition [7]: 90%; Activity [8]: Non-Toxic; inhibition (TLR2/TLR6 (Mus musculus)): > 70%; inhibition [9]: 50%; inhibition (TLR2/TLR6 (Homo sapiens) [10]): Active; inhibition [11]: > 70%; inhibition [12]: Active
CCOc1cccc(/C=N/c2cccc(C(=O)O)c2)c1O	19.4	6.93	
CCOc1cccc(/C=N/c2ccccc2C(=O)c2ccccc2)c1O	49	3.59	
C(=N/c1ccc(-c2ccccc2)cc1)/c1c[nH]c2ccccc12	3.8	2.35	
O=C(O)c1ccc(C(F)(F)F)cc1/N=C/c1c(O)ccc2ccccc12	0	2.53	
FC(F)(F)c1ccc(/C=N/c2ccc(-c3ccccc3)cc2)cc1	0.75	5.07	
O=C(c1ccc(Cl)cc1)c1ccccc1/N=C/c1c(O)ccc2ccccc12	22.9	3.09	
Oc1ccc(/N=C/c2c(O)ccc3ccccc23)cc1	0	0	
COc1ccc(/N=C/C=C/c2ccccc2)cc1	15.1	3.99	
Cc1c(/N=C\c2c[nH]c3ccccc23)cccc1C(=O)O	2.58	2.39	
Oc1ccc(/N=C/c2cccc3ccccc23)cc1	98.8	44	
COc1ccc(/N=C/c2c(O)ccc3ccccc23)cc1	0	3.66	
CCOc1cccc(/C=N/c2ccccc2C(=O)c2ccc(Cl)cc2)c1O	70.7	35.5	
CCOc1cccc(/C=N/c2cccc(C)c2C(=O)O)c1O	27.8	2.39	
CCOc1cccc(/C=N/c2ccc(-c3ccccc3)cc2)c1O	64.1	24.2	
COc1ccc(/N=C/c2cccc(OC)c2OC)cc1	0	0	
Cc1cccc(/N=C/c2cccc(O)c2O)c1C(=O)O	21.2	15	
O=C(O)c1cccc(/N=C/c2cccc(O)c2O)c1	9.05	5	
COc1cccc(/C=N/c2ccc(-c3ccccc3)cc2)c1O	75.3	23.3	
COc1ccc(/N=C/c2ccc(O)c(OC)c2)cc1	0	0	
COc1ccc(/N=C/c2cccc(OC)c2O)cc1	45.6	3.77	
COc1cc(/C=N/c2ccc(-c3ccccc3)cc2)ccc1O	0	2.39	
